The series has as its system MS2 coat protein. Briefly: apparent Kd, MS2 coat protein; higher = weaker binding; RNA-MaP array; FMN 200 µM where present. The essentials:
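Green signal was scaled to red-channel RNA signal and control-cluster median Fmax, and the apparent Kd was taken as the median of filtered per-cluster binding-curve fits. The binding series used SNAP-549-labelled MS2 coat protein from 0.7 or 1.5 nM, doubling to 3 µM, on designs transcribed by stalled E. coli RNA polymerase on Illumina sequencing-chip clusters. Each series ran without and then with constant ligand in 100 mM Tris-HCl pH 7.5, 80 mM KCl, 4 mM MgCl2, BSA, DTT, yeast tRNA and Tween-20.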

[1] abbreviates: designed as: OFF switch for flavin mononucleotide, no ligand.
[2] abbreviates: ligand present: flavin mononucleotide, designed as: OFF switch for flavin mononucleotide.
The mark [3] stands for this setting: designed as: ON switch for flavin mononucleotide, no ligand.
Setting [4] is: ligand present: flavin mononucleotide, designed as: ON switch for flavin mononucleotide.

On to “GAUAGGACAGAGAAGGACAUAGCUAGAGAUACUAGCAUAAGAACUUCAACAUGAGGAUCACCCAUGUAGGAUAUCUGUCCUAUC”, for which the “apparent Kd” value by setting is: under setting [1], 0.00688 µM; under setting [2], 0.00876 µM.
Regarding “AGGAAGUCAGGAUAUGCUGCUCGUCACUUGCGUGAUGAGUAGCAGAAGGGACAUGAGGAUCACCCAUGUAAAAA”, the “apparent Kd” value runs as follows: under setting [1], 0.0526 µM; under setting [2], 0.0579 µM.
With “GGUGCCAUGUAGAAGGCAGAUCUGAUUCAGAUCUGAGGAUAUACAUGAGGAUCACCCAUGUAAGGGCACCGCACGAGAGUGCAA”, the “apparent Kd” value reads like this: under setting [1], 0.00656 µM; under setting [2], 0.0102 µM.
With “CUACCUUAUGAGAAGGCGGUCAUGAAACAUGAUCGAGGAUAUCAUGUAAACAUGAGGAUCACCCAUGUAUGGGUAUUAUGGUAA”, the “apparent Kd” value worked out at 0.226 µM under setting [3] and 0.0288 µM under setting [4].
Take “AGCUAGUCAGGAUAUACGAACAUGUCAAAAGACGUGAAGGGACAUGAGGAUCACCCAUGUAGAAGGGACUAGCA”: the “apparent Kd” value under setting [1] is 0.04 µM and the “apparent Kd” value under setting [2] was determined as 0.17 µM.
With “CCAUGGCUGUGAGGAUAUGUCUGACAAAGUCAGACAGAAGGCACAUGAGGAUCACCCAUGUGAAAACACCAACAAAAGCCAUGG”, the “apparent Kd” value under setting [1] was 0.00593 µM and the “apparent Kd” value under setting [2] turned out to be 0.0069 µM.
With “GGUGGUCCUGUUACAUGAGGAUCACCCAUGUGAGGGCCACGUAGAAGGACCCAGAACUCCUUUGGGUAGGAUAUAUGGGCCUUC”, the “apparent Kd” value amounted to 0.00478 µM under setting [1] and 0.00597 µM under setting [2].
For the sequence “UAUAUAUAGUAAGGAUAUGUAUAAAUUUUAUAAACAGAAGGUACUGACAUGAGGAUCACCCAUGUUUUAGUGUGGGCAUGUAGA”, the “apparent Kd” value under setting [1] was 0.0962 µM and the “apparent Kd” value under setting [2] came out at 0.147 µM.
Regarding “AACCGACAUGAGGAUCACCCAUGUCAGGAUAUGGACUGACAUCGAAAGGAUGGAGGAACCAGAAGGGACUGGGC”, the “apparent Kd” value is, setting by setting: under setting [1], 0.0371 µM; under setting [2], 0.0816 µM.
As to “AGUAAGAUGCAGAAGGUGUCAGCGAGAGCUGCACAUGAGGAUCACCCAUGUUGUCGGUGACGACGCAAGGAUAUGCAUCUUACA”, the “apparent Kd” value under setting [3] is 0.0892 µM and the “apparent Kd” value under setting [4] worked out at 0.0158 µM.
For “CCGGAUAUGCAGGAUAUCGUAACGGAAACGUUACGAGAAGGGUAUACAUGAGGAUCACCCAUGUGUCCUACCGG”, the “apparent Kd” value is 0.0281 µM under setting [1] and 0.0323 µM under setting [2].
The like results for “AAUGUUUGAUUCCACUUACACAUGAGGAUCACCCAUGUUAUCGAGGAUAUGCAUUAGAGUGUUUAGCAGAAGGCGAUGUAAUUG” were, in that order, 0.00846 µM and 0.025 µM.
As to “UCGGAAUUCAAGAAGGACAUGAGGAUCACCCAUGUAGGAUAUUGACCCGAAUUGUGGGUUUUGCUGAUGCACUUCCCGAGGACA”, the “apparent Kd” value reads like this: under setting [3], 0.147 µM; under setting [4], 0.0116 µM.
As to “ACUUCACAUGAGGAUCACCCAUGUGAGGAUAUCGUCGAGGAUGUAAUGCCAUCCGUGGCGAGAAGGCGCAUGGU”, the “apparent Kd” value is, setting by setting: under setting [1], 0.0299 µM; under setting [2], 0.0777 µM.
As to “ACAUCGACAGGAUAUACGUGAGUGGAAAAAGUAUGUCCACUACAUGAGGAUCACCCAUGUAGAAGGGUCGAUGA”, the “apparent Kd” value under setting [1] stood at 0.0163 µM and the “apparent Kd” value under setting [2] is 0.015 µM.
As for “GUAGAGUAGUGAGGAUAUACGAGAACGAUAGUUCGGCGAUCCAUUAAUACAUGAGGAUCACCCAUGUAGAAGGCACUUCUCUAC”, the “apparent Kd” value under setting [1] came to 0.00711 µM and the “apparent Kd” value under setting [2] was found to be 0.0904 µM.
Taken in the same sequence, the figures for “GCGGAGUGAGGAUAUCCAAUUUAACGUACCAAUUAGGUACGGGAGAAGGCACAUGAGGAUCACCCAUGUACCGC” were 0.0724 µM and 0.0535 µM.
As for “GUAGCUAUCGGAGGAUAUUCAUACCGGAAACGGACAUGAGGAUCACCCAUGUGGCGAAAGCCAUGGGAGAAGGCCGAUAGCUAC”, the “apparent Kd” value reads like this: under setting [3], 0.606 µM; under setting [4], 0.131 µM.
In the case of “UUGAAUUUAAACAUGAGGAUCACCCAUGUGUCAUAGUUGACAUAGGAUAUGCUUAUACUUUGAAAGCAGAAGGAUGACGAUACU”, the “apparent Kd” value was 0.0413 µM under setting [3] and 0.0101 µM under setting [4].
“AUACCACGAGGAUAUCGUCUAUUUUACAUGAGGAUCACCCAUGUUAUCUUUGUUUUGUUUCGAGAAGGCGUGUUUU”: the “apparent Kd” value turned out to be 0.0251 µM under setting [1] and 0.0171 µM under setting [2].
As for “GCACUGGAUGUAGGAUAUCAGGACGAUAAGUCCUGAGAAGGACAUGAGGAUCACCCAUGUGAUAAAACCAGUGCAAAUAAUAUA”, the “apparent Kd” value runs as follows: under setting [1], 0.0185 µM; under setting [2], 0.109 µM.
“GGAUUACAAAUUUAUUUAAUACGAACAUGAGGAUCACCCAUGUAGGAUAUGCUAGUUAAGUAAUAGCAGAAGGACAUGUGCCUU”: the “apparent Kd” value under setting [1] is 0.0108 µM and the “apparent Kd” value under setting [2] is 0.0306 µM.
Taken in the same sequence, the figures for “CUAUUUUUACAGAAGGUUUAAUACUAUGUAUGAGAAGGAUAUGUAACAUGAGGAUCACCCAUGUUUUAUUUAUAUGAGGUUCGU” were 0.0134 µM and 0.0115 µM.

One may read the apparent Kd as the concentration giving half-maximal binding under the conditions of the assay.

The record behind these values is the EternaBench riboswitch data.
